Test results published in ChEMBL document CHEMBL4014339, “Discovery of 1,4-Benzodiazepine-2,5-dione (BZD) Derivatives as Dual Nucleotide Binding Oligomerization Domain Containing 1/2 (NOD1/NOD2) Antagonists Sensitizing Paclitaxel (PTX) To Suppress Lewis Lung Carcinoma (LLC) Growth in Vivo” (J Med Chem, 2017).
The source made the active and inactive calls. The rule behind the calls is not given here.

Legend:
[1] = target: T1, Nucleotide-binding oligomerization domain-containing protein 2 (Homo sapiens, UniProt Q9HC29); test: Inhibition of NOD2 in human PBMC-derived macrophages assessed as reduction in MDP-stimulated TNFalpha mRNA expression at 10 uM preincubated for 1 hr followed by MDP stimulation for 90 mins by RT-qPCR analysis
Summary of the method: (§1)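 Human CD14+ monocytes from donor PBMC, differentiated 7 days with M-CSF 20 ng/mL to macrophages; 1.0 × 10^6 cells pretreated 1 h with compound (final 0.1% DMSO), then C12-iE-DAP 500 ng/mL or MDP 5 μg/mL for 90 min. IL-6/TNF-α mRNA by qRT-PCR, normalized to GAPDH; stimulated response set to 100%.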

[2] = target: T1, Nucleotide-binding oligomerization domain-containing protein 2; test: Inhibition of human NOD2 expressed in HEK293 cells assessed as reduction of MDP-mediated decrease in IkBalpha levels preincubated for 1 hr followed by MDP addition measured after 1 hr by Western blot analysis
[3] = target: T2, Nucleotide-binding oligomerization domain-containing protein 1 (Homo sapiens) (UniProt Q9Y239); test: Inhibition of NOD1 in human PBMC-derived macrophages assessed as reduction in C12-iE-DAP-stimulated JNK phosphorylation at 1 to 10 uM preincubated for 1 hr followed by C12-iE-DAP stimulation for 45 mins by Western blot analysis
T2 sequence (whole entry): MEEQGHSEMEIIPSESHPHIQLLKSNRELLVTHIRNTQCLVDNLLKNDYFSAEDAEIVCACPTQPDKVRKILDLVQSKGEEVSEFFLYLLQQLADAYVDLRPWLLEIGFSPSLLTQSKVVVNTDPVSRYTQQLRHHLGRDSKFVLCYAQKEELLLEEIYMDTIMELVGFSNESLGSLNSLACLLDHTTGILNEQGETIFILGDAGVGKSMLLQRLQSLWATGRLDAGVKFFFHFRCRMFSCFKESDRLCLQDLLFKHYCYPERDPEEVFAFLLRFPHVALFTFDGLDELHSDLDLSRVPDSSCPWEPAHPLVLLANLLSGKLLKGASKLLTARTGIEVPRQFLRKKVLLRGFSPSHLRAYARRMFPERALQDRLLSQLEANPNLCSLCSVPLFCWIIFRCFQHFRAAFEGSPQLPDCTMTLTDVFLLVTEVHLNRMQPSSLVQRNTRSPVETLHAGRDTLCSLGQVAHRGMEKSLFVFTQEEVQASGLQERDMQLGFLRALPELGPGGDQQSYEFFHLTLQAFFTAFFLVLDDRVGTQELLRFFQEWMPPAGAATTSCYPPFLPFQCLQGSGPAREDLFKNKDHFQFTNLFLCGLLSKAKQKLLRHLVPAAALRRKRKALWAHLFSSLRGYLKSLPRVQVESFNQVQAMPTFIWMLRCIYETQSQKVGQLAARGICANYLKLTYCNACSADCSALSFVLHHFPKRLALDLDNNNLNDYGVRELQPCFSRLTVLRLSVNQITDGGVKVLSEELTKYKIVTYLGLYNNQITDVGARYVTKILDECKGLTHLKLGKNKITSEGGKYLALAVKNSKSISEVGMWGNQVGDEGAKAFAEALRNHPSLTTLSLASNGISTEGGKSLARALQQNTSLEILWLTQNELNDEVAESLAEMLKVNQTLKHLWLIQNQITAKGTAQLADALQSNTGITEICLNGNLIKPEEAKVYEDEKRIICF

[4] = target: T2, Nucleotide-binding oligomerization domain-containing protein 1 (Homo sapiens); test: Inhibition of NOD1 in human PBMC-derived macrophages assessed as reduction in C12-iE-DAP-stimulated p38 phosphorylation at 1 to 10 uM preincubated for 1 hr followed by C12-iE-DAP stimulation for 45 mins by Western blot analysis
[5] = target: T1, Nucleotide-binding oligomerization domain-containing protein 2; test: Antagonist activity at human NOD2 expressed in HEK-Blue cells assessed as inhibition of MDP-stimulated cell activation at 10 uM preincubated for 3 hrs followed by MDP addition measured after 20 hrs by SEAP reporter gene assay; type: cell-based
Summary of the method: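 HEK-Blue hNOD1 or hNOD2 cells preincubated with compound 3 h, then stimulated 20 h with C12-iE-DAP 50 ng/mL (NOD1) or MDP 100 ng/mL (NOD2); SEAP in supernatant quantified. Primary screen at 10 μM, hits repeated in triplicate; IC50 from dose-response, mean ± SD (n = 3), only for compounds reaching ≥50% inhibition at the screening concentration.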

[6] = target: T2, Nucleotide-binding oligomerization domain-containing protein 1 (Homo sapiens); test: Inhibition of NOD1 in human PBMC-derived macrophages assessed as reduction in C12-iE-DAP-stimulated IL6 mRNA expression preincubated for 1 hr followed by C12-iE-DAP stimulation for 90 mins by RT-qPCR analysis; summary of the method: as §1
[7] = target: T2, Nucleotide-binding oligomerization domain-containing protein 1 (Homo sapiens); test: Inhibition of human NOD1 expressed in HEK293 cells assessed as reduction in C12-iE-DAP-stimulated IL8 secretion preincubated with compound followed by C12-iE-DAP stimulation measured after 24 hrs by ELISA; type: cell-based
[8] = target: T1, Nucleotide-binding oligomerization domain-containing protein 2; test: Inhibition of NOD2 in human PBMC-derived macrophages assessed as reduction in MDP-stimulated p38 phosphorylation at 1 to 10 uM preincubated for 1 hr followed by MDP stimulation for 1 hr by Western blot analysis
[9] = target: T1, Nucleotide-binding oligomerization domain-containing protein 2; test: Inhibition of NOD2 in human PBMC-derived macrophages assessed as reduction in MDP-stimulated IL6 mRNA expression at 10 uM preincubated for 1 hr followed by MDP stimulation for 90 mins by RT-qPCR analysis; summary of the method: as §1
[10] = target: T1, Nucleotide-binding oligomerization domain-containing protein 2; test: Inhibition of NOD2 in human PBMC-derived macrophages assessed as reduction in MDP-stimulated IL6 mRNA expression preincubated for 1 hr followed by MDP stimulation for 90 mins by RT-qPCR analysis; summary of the method: as §1
[11] = target: T2, Nucleotide-binding oligomerization domain-containing protein 1 (Homo sapiens); test: Inhibition of NOD1 in human PBMC-derived macrophages assessed as reduction in C12-iE-DAP-stimulated RIP2 phosphorylation at 1 to 10 uM preincubated for 1 hr followed by C12-iE-DAP stimulation for 45 mins by Western blot analysis
[12] = target: T1, Nucleotide-binding oligomerization domain-containing protein 2; test: Inhibition of human NOD2 expressed in HEK293 cells assessed as suppression of MDP-stimulated RIP2 phosphorylation preincubated for 1 hr followed by MDP stimulation measured after 1 hr by Western blot analysis
[13] = target: T2, Nucleotide-binding oligomerization domain-containing protein 1 (Homo sapiens); test: Inhibition of NOD1 in human PBMC-derived macrophages assessed as reduction in C12-iE-DAP-stimulated ERK phosphorylation at 1 to 10 uM preincubated for 1 hr followed by C12-iE-DAP stimulation for 45 mins by Western blot analysis
[14] = target: Receptor-interacting serine/threonine-protein kinase 2 (Homo sapiens) (UniProt O43353); test: Inhibition of recombinant human N-terminal GST tagged RIPK2 (1 to 299 residues) expressed in baculovirus infected Sf9 insect cells assessed as decrease in MBP phosphorylation at 10 uM preincubated with compound followed by ATP addition measured after 60 mins by ADP-Glo assay
Chain of Receptor-interacting serine/threonine-protein kinase 2 (Homo sapiens) (O43353 whole entry, the tested form may be a part): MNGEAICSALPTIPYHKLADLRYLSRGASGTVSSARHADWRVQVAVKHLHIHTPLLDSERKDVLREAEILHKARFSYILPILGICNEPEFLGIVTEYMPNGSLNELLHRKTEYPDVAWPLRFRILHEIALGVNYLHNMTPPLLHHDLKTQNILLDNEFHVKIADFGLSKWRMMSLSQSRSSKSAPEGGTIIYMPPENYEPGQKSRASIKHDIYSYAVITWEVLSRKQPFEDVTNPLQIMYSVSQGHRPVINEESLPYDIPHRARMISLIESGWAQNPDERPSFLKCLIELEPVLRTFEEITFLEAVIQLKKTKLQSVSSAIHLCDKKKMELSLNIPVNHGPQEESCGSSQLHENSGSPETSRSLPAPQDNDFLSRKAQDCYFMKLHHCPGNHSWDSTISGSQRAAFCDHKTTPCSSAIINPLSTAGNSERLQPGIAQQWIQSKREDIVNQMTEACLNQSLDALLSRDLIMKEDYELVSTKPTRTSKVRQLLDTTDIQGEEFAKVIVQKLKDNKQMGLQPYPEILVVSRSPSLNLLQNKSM

T1 sequence (Q9HC29 whole entry, the tested form may be a part): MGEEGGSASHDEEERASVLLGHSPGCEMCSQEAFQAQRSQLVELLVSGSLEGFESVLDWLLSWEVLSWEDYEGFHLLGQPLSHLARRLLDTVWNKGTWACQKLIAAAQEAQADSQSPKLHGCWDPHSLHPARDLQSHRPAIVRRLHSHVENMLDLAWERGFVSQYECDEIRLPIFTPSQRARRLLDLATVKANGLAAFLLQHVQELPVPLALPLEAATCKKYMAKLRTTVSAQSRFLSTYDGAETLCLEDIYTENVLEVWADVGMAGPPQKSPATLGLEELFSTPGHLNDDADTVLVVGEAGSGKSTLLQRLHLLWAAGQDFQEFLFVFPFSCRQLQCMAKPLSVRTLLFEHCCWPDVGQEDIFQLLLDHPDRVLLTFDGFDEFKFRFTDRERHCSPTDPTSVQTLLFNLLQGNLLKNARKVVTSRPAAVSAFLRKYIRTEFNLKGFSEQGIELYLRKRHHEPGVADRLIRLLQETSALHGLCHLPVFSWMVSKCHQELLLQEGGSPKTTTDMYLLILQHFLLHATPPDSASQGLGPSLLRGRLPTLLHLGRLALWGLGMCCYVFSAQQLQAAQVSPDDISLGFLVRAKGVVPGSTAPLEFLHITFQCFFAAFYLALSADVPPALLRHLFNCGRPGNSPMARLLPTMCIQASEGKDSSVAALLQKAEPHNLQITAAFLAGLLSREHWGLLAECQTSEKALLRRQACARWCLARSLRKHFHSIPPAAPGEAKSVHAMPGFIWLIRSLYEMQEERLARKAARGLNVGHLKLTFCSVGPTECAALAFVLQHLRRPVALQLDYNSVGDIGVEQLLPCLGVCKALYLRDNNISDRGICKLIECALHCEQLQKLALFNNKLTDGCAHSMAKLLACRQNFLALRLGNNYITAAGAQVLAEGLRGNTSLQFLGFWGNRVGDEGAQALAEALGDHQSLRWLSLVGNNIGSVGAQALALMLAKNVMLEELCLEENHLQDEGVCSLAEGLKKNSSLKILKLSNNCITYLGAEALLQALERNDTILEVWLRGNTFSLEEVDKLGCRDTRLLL

CCCNC(=O)CC[C@H]1NC(=O)c2cc(Oc3cccc(N(C)C)c3)c(NC(=O)COCc3ccccc3)cc2NC1=O
inhibition [1]: Active
inhibition [2]: Dose-dependent effect
inhibition [3]: Active
inhibition [4]: Active
inhibition [5]: 80.4%
inhibition [6]: Dose-dependent effect
inhibition [7]: Dose-dependent effect
inhibition [8]: Active
inhibition [9]: Active
inhibition [10]: Dose-dependent effect
inhibition [11]: Active
inhibition [12]: Dose-dependent effect
inhibition [13]: Active
inhibition [14]: inactive
